Screening results as filed in PubChem BioAssay.
This is a sample that favours compounds with a hit; in the whole collection about 3% have one here.
Apaf1 inhib – inhibitors of human Apaf-1 apoptosome, primary screen, biochemical, DEVD-Rh110 fluorescence, uHTS; reconstituted apoptosome caspase-3 activity; Apoptotic protease-activating factor 1 (Homo sapiens), O14727; AID 489030, 2010; inhibition, % at 20 µM; actives 0.71% (n = 330,000); active = inhibition of at least 40% at 20 µM;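 note: plate controls were DMSO wells for no effect and DEVD-CHO caspase inhibitor wells for full effect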
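detection = Rh110 fluorescence intensity | test system = biochemical Apaf-1 apoptosome reconstitution | also added = cytochrome c and DEVD-Rh110 substrate | schedule = 30 min plus 50 min, RT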
MPTP block – mitochondrial permeability transition pore inhibitors, primary screen, biochemical, isolated mouse mitochondria, absorbance; Ca2+ swelling absorbance, 30 min; AID 602449, 2012; actives 1.4% (n = 360,000); inhibition, % at 10 µM;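 active = inhibition of 50% or more, scaled per plate between neutral and stimulator controls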;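 note: 0% = DMSO wells given calcium and 100% = 1 mM EGTA wells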
iPSC survival up – enhancers of single-cell hiPSC survival, primary screen, ATPlite luminescence; 100% = ROCK inhibitor wells, 0% = DMSO; actives 0.044% (n = 360,000); AID 602274, 2012; survival enhancement, % at 20 µM; in the data active = survival enhancement above about 18%;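 note: cells exposed to compounds for 16 hours before the ATP read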
UBC13 polyUb – UBC13 polyubiquitin chain formation inhibitors, primary screen, biochemical, TR-FRET, uHTS | actives 0.47% (n = 330,000) | Ubiquitin-conjugating enzyme E2 N (Homo sapiens), P61088 | inhibition, % at 20 µM; in the data active = inhibition above about 45%, passing the limit was not always enough
Granule exo inh – LAMP-1 surface exposure blockers, TALL-104 cells – cell-based, flow cytometry, MLPCN library, primary screen; TALL-104 LAMP-1 surface exposure; cells stimulated with thapsigargin and PMA; inhibition, % at 10 µM; actives 0.66% (n = 360,000); AID 651702, 2012;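 active = inhibition above about 55%, limit read from the data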
MIN6 prolif – inducers of MIN6 beta-cell proliferation, primary screen, ATP luminescence, uHTS | MIN6 cells proliferation, ATPlite luminescence, 48 h; cells starved in 0.2% serum; 100% = growth in 10% serum | proliferation, % at 10 µM | actives 0.29% (n = 330,000);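 active = compounds whose signal lies at least 3.5 SD above the mean of all wells on their plate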;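 note: 0% = DMSO-treated cells in low-serum medium and 100% = 10% serum control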
Apaf-1 inh conf – Apaf-1 inhibitors, single-dose retest, confirmation, biochemical, fluorescence, DEVD-Rh110, 20 µM; reconstituted apoptosome, caspase-3 DEVD-Rh110 fluorescence; inhibition, % at 20 µM; actives 25% (n = 1,800); shares compounds with Apaf1 inhib;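 active = mean inhibition of at least 40% at 20 µM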;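 note: plate controls were DMSO wells for no effect and DEVD-CHO caspase inhibitor control wells for full effect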
Rh110 quench – Rh110 fluorescence interference by putative Apaf-1 inhibitors, confirmation, artefact control for Apaf-1 inhibitor project, biochemical, 20 µM; shares compounds with Apaf1 inhib; quenched caspase reaction; activation (fluorescence interference), % at 20 µM; 1,800 tested, under 10 active;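 active = signal rise of 40% or more at 20 µM, treated as a fluorescence artifact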
Fluor interf inh – fluorescence interference of Apaf-1 inhibitor hits, dose response, artefact control for Apaf-1 inhibitor project; IC50, µM; fluorescence interference counterscreen, Apaf-1 assay format; 460 tested, under 10 active; shares compounds with Apaf1 inhib; AID 588538, 2011; call rule not given here
Starred values were filed as active, the others as inactive; ? = inconclusive; nt = no result shown.

SMILES	Apaf1 inhib	MPTP block	iPSC survival up	UBC13 polyUb	Granule exo inh	MIN6 prolif	Apaf-1 inh conf	Rh110 quench	others
CCN(CC)S(=O)(=O)c1ccc2c(c1)c(=O)c(C(=O)N1CCN(c3ccccn3)CC1)cn2C	5	0	0	-6	-8	-2	nt	nt
O=C(O)C(c1ccccc1)N1C(=O)/C(=C/c2cccs2)SC1=S (configuration not stated)	17	3	-1	-4	-3	-3	nt	nt
O=C(O)CC(c1ccccc1)c1ccc2c(c1)OCO2 (configuration not stated)	nt	0	7	nt	-1	nt	nt	nt
CCCCCc1ccc(OCCC[n+]2ccccc2)c(CCCCC)c1	66*	18	0	30	0	-4	40*	14	Fluor interf inh=>100
O=C(NC1CC1)C1=C[C@H](c2ccc(C(F)(F)F)cc2)C[C@H](OCCCCO)O1	50*	-2	4	-2	1	1	4	9
CCCOc1cc2c(C#N)c(N3CCCC3)nc(N)c2c(N)n1	98*	1	-1	-143	-8	0	73*	3	Fluor interf inh=>100
O=C(NC(=S)Nc1ccc(F)c(Cl)c1)C1CC1	2	0	2	-2	0	-7	nt	nt
CN1CCc2nc(SCC(=O)Nc3cccc(F)c3)c(C#N)c(-c3cccs3)c2C1	67*	-1	-2	7	2	-4	10	3
CC(=O)c1ccc(Nc2ccc(-c3ccccc3C)nn2)cc1	-8	1	-4	-1	-3	-3	nt	nt
CC(C)C(C(=O)O)N1C(=O)/C(=C/C=C/c2ccco2)SC1=S (configuration not stated)	46*	-4	2	?	2	-4	48*	6	Fluor interf inh=>100
O=C(CCn1c2c(c3ccccc31)CCCC2)NNC(=O)c1ccc([N+](=O)[O-])cc1	81*	2	2	4	14	0	85*	7	Fluor interf inh=>100
CC(=O)Nc1ccc(NC(=O)C(C)OC(=O)C23CC4CC(CC(Cl)(C4)C2)C3)cc1 (configuration not stated)	11	1	-1	2	0	1	nt	nt
CCN(CC(=O)NCc1ccc(Cl)cc1)C(=O)c1cccc(S(=O)(=O)Nc2ccc(OC)cc2)c1	13	0	0	4	-5	5	nt	nt
CC(=O)C(C(C)=O)C(c1ccccc1)c1nc2ccccc2[nH]c1=O (configuration not stated)	5	0	0	8	0	-2	nt	nt
CCc1nnc(NS(=O)(=O)c2ccc(NC(=S)NC(=O)/C=C/c3ccc([N+](=O)[O-])cc3)cc2)s1	1	-3	1	-8	0	-1	nt	nt
CN(Cc1ccc(F)cc1)C(=O)CNC(=O)c1cccs1	56*	-2	0	27	1	-1	41*	4	Fluor interf inh=>100
CN1CCN(c2ccc(Cl)cc2NC(=O)c2ccc([N+](=O)[O-])cc2)CC1	-7	0	-1	-15	17	-7	nt	nt
O=C(COC(=O)c1ccccc1)NCC1CCCO1 (configuration not stated)	56*	0	1	0	26	-1	5	1
CCn1c(=O)c2cc(C(=O)Nc3ccccc3OC)sc2c2ccccc21	3	1	0	-2	2	3	nt	nt
Nc1c(C(=O)NCc2ccco2)c2nc3ccccc3nc2n1CCc1ccccc1F	61*	2	2	-24	4	-7	34	18
Cc1cccc(C)c1N(CC(=O)N1CCCC1)S(C)(=O)=O	0	2	0	0	-1	5	nt	nt
CC(=O)NC1N=C(C)N(c2ccccc2)C1=O (configuration not stated)	70*	-1	-4	-38	0	-2	9	-3
